Our source for the cytotoxicity values is ChEMBL document CHEMBL4513216, “Probing the Open Global Health Chemical Diversity Library for Multistage-Active Starting Points for Next-Generation Antimalarials” (ACS Infect Dis, 2020).

The nature of the series: Toxicity liver stage against HepG2, at 10uM. The arrangement: test concentration 10 uM, cell line HepG2-A16-CD81EGFP. As to conditions: human, HepG2-A16-CD81EGFP cells; read-out: INHIBITION
It counts as cell-based. The procedure, abridged: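 Uninfected HepG2-A16-CD81EGFP cells, 3 × 10^3 per well, 1536-well, plated on prespotted compound at 10 μM final, parasite-free screening media added to match infected plates; puromycin 10 μM positive, DMSO 0.5% negative; run in parallel with 48 h PbLuc assay at 37 °C, 5% CO2; viability by CellTiter-Glo luminescence, normalized to controls.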
As to `c1ccc2c(c1)COC1(CCCC1)N2`, the cytotoxicity at 10 µM came to 10.4%.

Take `CCN(CCO)C[C@@H]1CN(c2cccc(C(F)(F)F)n2)C[C@@H]1CO`: the cytotoxicity at 10 µM came to 0.855%.

Consider `Cc1ccc(S(=O)(=O)N2C[C@@H]3C[C@@H](NC(=O)C(C)(C)C)[C@@H]3C2)cc1`, for which the cytotoxicity at 10 µM was -3.81%.

As for `COc1cccc(CC(=O)N2CCCC2c2nc(C)c(F)c(O)n2)c1` (stereo unspecified), the cytotoxicity at 10 µM is -21.6%.

Regarding `CCOc1ccc(Cl)cc1C(C(=O)O)N1CCC(CO)CC1` (stereo unspecified), the cytotoxicity at 10 µM was determined as 2.93%.

Regarding `O=C(Nc1ccnn1C1CCCC1)c1ccc(NC2CC2)nc1`, the cytotoxicity at 10 µM was 4.75%.

Take `Cc1cc(NC(=O)CNC(C)(C)c2ccc3c(c2)OCO3)on1`: the cytotoxicity at 10 µM amounted to 7.51%.

With `Cc1nc(C)c(CCNC(=O)NC2CC(=O)N(C(C)(C)C)C2)s1` (stereo unspecified), the cytotoxicity at 10 µM is -1.08%.

As to `O=C(c1cc[nH]n1)N1CCN(C(c2ccccc2)C(F)(F)F)CC1` (stereo unspecified), the cytotoxicity at 10 µM is -6.36%.

Consider `CCN(Cc1nc2c(cnn2C)c(=O)[nH]1)c1cc(C)ccc1C`, for which the cytotoxicity at 10 µM is -11.3%.

`Cc1cnc(-c2nc(O)c3c(n2)CN(C(=O)C2CCOC2)CC3)cn1` (stereo unspecified): the cytotoxicity at 10 µM was -6.76%.

On to `CCCc1cc(CNc2cc(CCC)nc3ccnn23)on1`, for which the cytotoxicity at 10 µM was -6.75%.

In the case of `O=C(NCC1CCOC1)N1CCN(Cc2ccc3c(c2)OCO3)CC1` (stereo unspecified), the cytotoxicity at 10 µM was -4.33%.

In the case of `CC(C)C(=O)N1CC[C@H]2N(C)CC[C@@]2(C(=O)N2CCCC2)CC1`, the cytotoxicity at 10 µM is 5.5%.

For `Cc1cccc(-c2nccn2C2CC(=O)N(C(C)C)C2)n1` (stereo unspecified), the cytotoxicity at 10 µM was determined as 5.62%.

For the compound `Cc1cnc(NCc2ccc(S(=O)(=O)N(C)C(C)C)cc2)nc1C`, the cytotoxicity at 10 µM came out at 10.2%.

As for `CN(Cc1cnccn1)S(=O)(=O)N1CCCC1c1ccco1` (stereo unspecified), the cytotoxicity at 10 µM is -15.6%.

Turning to `CN(Cc1ccccc1C(F)(F)F)C(C(N)=O)c1ccccc1` (stereo unspecified), the cytotoxicity at 10 µM came to 13.2%.

For the compound `Cc1cc(C)c2c(c1)C(NCc1nnc3n1CCC3)CCCO2` (stereo unspecified), the cytotoxicity at 10 µM was -0.117%.

For `CCN(C)C(=O)Nc1cc(F)c(OC)cc1F`, the cytotoxicity at 10 µM was -10.4%.

Regarding `NC(=O)CCSCc1cc(Br)cc2cccnc12`, the cytotoxicity at 10 µM is -7.68%.

As to `Fc1cc(CNCc2ccc3c(c2)CCO3)ccc1N1CCOCC1`, the cytotoxicity at 10 µM is -7.24%.

On to `O=S(=O)(Nc1ccc(N2CCOCC2)cc1)c1cccc(F)c1`, for which the cytotoxicity at 10 µM was found to be 12%.

As to `Cc1csc(CN2CC[C@H]3C(=O)N(c4cccnc4)CCO[C@H]3C2)n1`, the cytotoxicity at 10 µM amounted to 6.31%.

`OCC(O)CN(CCN1CCOCC1)Cc1ccco1` (stereo unspecified): the cytotoxicity at 10 µM was -4.7%.

Regarding `CC(C)(C)n1ncc2c1CCCC2NCc1cccc2c1OCCO2` (stereo unspecified), the cytotoxicity at 10 µM was -2.69%.

Turning to `CC(C)NC(=O)c1cccc(Oc2ccc3nncn3n2)c1`, the cytotoxicity at 10 µM was -13.3%.

Consider `CC(NCCCN1CCCC1=O)c1ccc(F)cc1N(C)C` (stereo unspecified), for which the cytotoxicity at 10 µM is -2.78%.

In the case of `CCN(CC)S(=O)(=O)c1cccc(C(=O)N(C)Cc2ccsc2)c1`, the cytotoxicity at 10 µM is -6.8%.

As to `O=C(Cc1ccc(-c2ccccc2)cc1)N1CCOCC(O)C1` (stereo unspecified), the cytotoxicity at 10 µM amounted to 1.51%.

For the compound `O=C1CC(c2ccc3c(c2)OCO3)c2snc(C(=O)O)c2N1` (stereo unspecified), the cytotoxicity at 10 µM was determined as 4.43%.

With `Cc1noc(C)c1CN1C[C@H](OCc2ccncc2)[C@H]2OCCC[C@H]21`, the cytotoxicity at 10 µM amounted to 9.98%.

As for `CS(=O)(=O)NCCC1CCCCN1C(=O)NCCc1ccccc1` (stereo unspecified), the cytotoxicity at 10 µM is -6%.

As to `Cc1cc(C)nc(Nc2ccc(C3CCCCN3)cn2)n1` (stereo unspecified), the cytotoxicity at 10 µM turned out to be 11.7%.

With `CCOc1ccc(NC(=O)N2CCC(n3cncn3)CC2)cc1Cl`, the cytotoxicity at 10 µM is -7.22%.

In the case of `COCCOC(=O)N1CCN2C[C@@H](CO)[C@H](c3ccccc3)[C@H]2C1`, the cytotoxicity at 10 µM was determined as 3.44%.

Take `N#Cc1c(N)nc2c(c1-c1c[nH]nc1C1CCCCC1)CC(N)CC2` (stereo unspecified): the cytotoxicity at 10 µM was -3.06%.

Consider `O=C(Cc1ccc(O)cc1)N1CCCC(O)(CN2CCOCC2)CC1` (stereo unspecified), for which the cytotoxicity at 10 µM is -1.45%.

Consider `N#CC1CCN(C(=O)CN2CC(c3ccccc3)CC2=O)CC1` (stereo unspecified), for which the cytotoxicity at 10 µM was -0.745%.

Take `O=C(CCCN1CCCCC1)N[C@H](C(=O)O)c1cccc(F)c1F`: the cytotoxicity at 10 µM was -13.2%.

As for `O=C(NC1CCC(N2C(=O)CCC2=O)CC1)c1c[nH]c2ccccc12` (stereo unspecified), the cytotoxicity at 10 µM was -2.06%.

For the compound `CCN1CCC2(CC1)c1nc[nH]c1CCN2S(C)(=O)=O`, the cytotoxicity at 10 µM came out at 6.33%.

As for `CCOCC(O)CN1CCN(C(=O)c2cccc(F)c2)CC1` (stereo unspecified), the cytotoxicity at 10 µM is -11.1%.

Consider `Cc1cc(C(=O)N2CCCC(n3cncn3)C2)nn1C` (stereo unspecified), for which the cytotoxicity at 10 µM is -0.776%.

For the compound `Cn1c(CN2CCOCC2)nnc1C1CCN(C(=O)C2CCCC2)CC1`, the cytotoxicity at 10 µM was -17.8%.

As to `CC(O)CN1CCC(CNCc2ccccc2OC(F)(F)F)CC1` (stereo unspecified), the cytotoxicity at 10 µM is -11.6%.

With `COC(=O)CC(NC(=O)CCCn1cccn1)c1ccc(Cl)cc1` (stereo unspecified), the cytotoxicity at 10 µM worked out at 4.7%.

For the compound `COc1ccccc1C1(CNCc2cccc(O)c2)CCOCC1`, the cytotoxicity at 10 µM was 9.18%.

Turning to `CC(=O)c1ccccc1-c1cc(C(=O)O)cc(S(=O)(=O)NC(C)C)c1`, the cytotoxicity at 10 µM worked out at 0.476%.

With `CC(C)n1cnc(-c2nc(C(=O)N3CCCC3)c3ccccn23)c1`, the cytotoxicity at 10 µM worked out at 6.47%.

Turning to `CC(=O)N1CCCC1c1ccc(-c2c(C)noc2C)cn1` (stereo unspecified), the cytotoxicity at 10 µM was found to be 2.88%.

Take `COc1ccccc1CNC(C)c1ccc(-n2ccnc2)cc1` (stereo unspecified): the cytotoxicity at 10 µM worked out at 5.25%.

For `Cc1ccc(N2CCC3(CCN(C(=O)c4ccccn4)CC3)CC2)nn1`, the cytotoxicity at 10 µM amounted to 0.255%.

As for `O=C1N[C@H]2OCCC[C@H]2[C@H](c2ccccc2C(=O)O)N1`, the cytotoxicity at 10 µM was found to be 2.62%.

With `NC(=O)c1ccc(NC(=O)CCN2CCCC(N3CCCC3)C2)cc1` (stereo unspecified), the cytotoxicity at 10 µM is -8.59%.

As to `CNS(=O)(=O)c1cccc(C(C)NCc2cccc(OC)c2)c1` (stereo unspecified), the cytotoxicity at 10 µM was -12.3%.

In the case of `Cc1ccc(CNC(=O)C2CCN(C(=O)C(C)C)CC2)n1C`, the cytotoxicity at 10 µM stood at 5.71%.

`CN(CC(N)=O)C(=O)c1cnc(-c2ccc(Cl)s2)s1`: the cytotoxicity at 10 µM was -5.02%.

Take `COCC[C@]1(O)CCN(Cc2nc(C(C)C)cs2)C[C@H]1C`: the cytotoxicity at 10 µM is -6.26%.

With `Cc1cc(C(F)(F)F)cc(N2CCC3(CCC(=O)N(CCO)C3)CC2)n1`, the cytotoxicity at 10 µM came to 8.09%.

Turning to `CCc1nccn1CCC(=O)N1CCCC1c1cncc(NC)n1` (stereo unspecified), the cytotoxicity at 10 µM was found to be 3.53%.

For `O=C(c1ccc[nH]1)N1CCOCC2(CCN(C3CCOCC3)C2)C1` (stereo unspecified), the cytotoxicity at 10 µM turned out to be 10.7%.

Take `O=C(Nc1ccc2c(c1)OCCO2)N1CCCC1c1ccco1` (stereo unspecified): the cytotoxicity at 10 µM was 8.2%.

As for `COCCCn1ccc(NC2CCSCC2)n1`, the cytotoxicity at 10 µM came to 3.04%.

As for `CCCS(=O)(=O)NC(=O)c1ccc(Br)o1`, the cytotoxicity at 10 µM was -6.11%.

For the compound `CSCC[C@H](N)C(=O)NCc1cc2n(n1)CCCN(C(=O)N(C)C)C2`, the cytotoxicity at 10 µM was 9.8%.

With `Cc1nn(CCC(=O)NC2CCS(=O)(=O)C2)c(C)c1Br` (stereo unspecified), the cytotoxicity at 10 µM worked out at 0.549%.

`CCc1[nH]ncc1C(=O)N1CCOC(c2nc(C)n[nH]2)C1` (stereo unspecified): the cytotoxicity at 10 µM was -8.69%.

Consider `CCc1cnc(C)nc1N1CCC(Cc2cccc(C(=O)O)c2)C1` (stereo unspecified), for which the cytotoxicity at 10 µM worked out at 2.42%.

As to `CN(C)CCNC(=O)c1cc(-c2cnc(N(C)C)nc2)cn1CC1CC1`, the cytotoxicity at 10 µM is -5.81%.

With `Cc1ccc(CC2COCCN(S(C)(=O)=O)C2)nc1` (stereo unspecified), the cytotoxicity at 10 µM is -0.56%.

Regarding `CC(C)c1nnc2n1CCN(C(=O)c1ccc(-n3cnnc3)cc1)C2`, the cytotoxicity at 10 µM is -11.5%.

For `Cc1nc(CN(C)C2CCN(Cc3nc4ccccc4n3C)C2)no1` (stereo unspecified), the cytotoxicity at 10 µM was -9.26%.

For `CCc1ccc(C(NC(=O)CCS(C)(=O)=O)C(C)(C)C)o1` (stereo unspecified), the cytotoxicity at 10 µM is -3.58%.

As for `CC(=O)N1CCCN(C(=O)NCCNc2cnccn2)CC1`, the cytotoxicity at 10 µM is -2.28%.

Take `O=C1CC2(CCN(C(=O)c3ccncc3)CC2)Oc2c(Cl)cc(Cl)cc21`: the cytotoxicity at 10 µM came out at 5.17%.

Regarding `Cc1ccc(C(=O)N2CCN(CCCSCC#N)CC2)cc1F`, the cytotoxicity at 10 µM is -145%.

Take `COc1cccc(OC)c1C(=O)N1C[C@@H](CN(C)C)[C@@H](CO)C1`: the cytotoxicity at 10 µM was -4.51%.

In the case of `COc1cccc(CCC(=O)N2CCN(Cc3noc(C)n3)CC2)c1`, the cytotoxicity at 10 µM worked out at 3.09%.

As to `O[C@@H]1CCN(CC2CCOC2)[C@H]1Cc1cccnc1` (stereo partly specified), the cytotoxicity at 10 µM is -8.56%.

As to `CC(NC(=O)N1CCN(c2ncccn2)CC1)c1ccc(C#N)cc1` (stereo unspecified), the cytotoxicity at 10 µM is -2.81%.

As to `CCc1cnc(C)nc1NCCN1CCCCCC1`, the cytotoxicity at 10 µM was -10.8%.

Take `CCc1nc(C2CCCN2CCn2cncn2)no1` (stereo unspecified): the cytotoxicity at 10 µM is -8.13%.

On to `COC[C@H]1CNC(=O)[C@@H]2CCN(Cc3ccc(F)cc3)CC[C@H]12`, for which the cytotoxicity at 10 µM is 14.2%.

In the case of `Cc1nn(C)c2c(N(C)Cc3ccco3)nc(C3CC3)nc12`, the cytotoxicity at 10 µM came to 1.58%.

In the case of `CN(CCOc1cccc(CNC(=O)C2CC2)c1)C1CCOCC1`, the cytotoxicity at 10 µM is -7.12%.

In the case of `CC(C)(O)CNC(=O)c1sccc1Br`, the cytotoxicity at 10 µM is -5.58%.

For the compound `CCCC(=O)NC1CCCN(Cc2cccs2)C1` (stereo unspecified), the cytotoxicity at 10 µM was -3.25%.

Turning to `CC(C)C(=O)N1Cc2ccccc2CC2(CCCN2C)C1` (stereo unspecified), the cytotoxicity at 10 µM was 4.51%.

Regarding `Cc1nn(C)c(N(C)C)c1CNCc1cnn(Cc2ccccc2)c1`, the cytotoxicity at 10 µM is -5.6%.

As to `CCNC(=O)N1CCC(n2ccc(C(F)(F)F)n2)CC1`, the cytotoxicity at 10 µM stood at 10.5%.

Turning to `CN(C(=O)CC1=CCCCC1)C1CCCN(C2Cc3ccccc3C2)C1` (stereo unspecified), the cytotoxicity at 10 µM is -0.296%.

Turning to `O=S(=O)(Cc1ccccc1)NCCNc1ccc(-n2cccc2)nn1`, the cytotoxicity at 10 µM was determined as 10.8%.

Regarding `Cn1ccnc1CN(CCO)Cc1ccc(C(F)(F)F)cc1`, the cytotoxicity at 10 µM was -17.3%.

For the compound `Cc1ccc(C)c(CS(=O)(=O)CC(=O)N(C)Cc2cccc(F)c2)c1`, the cytotoxicity at 10 µM was found to be 4.42%.

Take `Cn1cccc1C(=O)N1C[C@H]2CN(CCN3CCCC3)C(=O)[C@H]2C1`: the cytotoxicity at 10 µM was -119%.
